According to ChEMBL document CHEMBL4145692, “Discovery of a Locally and Orally Active CXCL12 Neutraligand (LIT-927) with Anti-inflammatory Effect in a Murine Model of Allergic Airway Hypereosinophilia” (J Med Chem, 2018):
≈ marks a conversion by molar mass, not a printed value. Calls of active or inactive are those of the source. No cut-off for these calls is given here.

Legend:
[1] = molecular target: T1, C-C motif chemokine 22 (Homo sapiens) (UniProt O00626); experiment: Binding affinity to CCL22 (unknown origin) assessed as inhibition of CCL22-induced increase in intracellular calcium level in EGFP-tagged CCR4 expressing HEK cells at 10 uM
T1 sequence (whole entry): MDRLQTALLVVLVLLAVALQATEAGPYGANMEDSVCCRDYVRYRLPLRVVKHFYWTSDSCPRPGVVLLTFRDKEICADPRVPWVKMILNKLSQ

[2] = Chemical stability in pH 7.4 PBS/Cdx buffer assessed as parent compound remaining at 10 uM incubated for 24 hrs by RP-HPLC method; assay type: physicochemical; details: read-out: Stability
How it was run: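 Compound diluted from DMSO stock to 10 μM final (1% DMSO) in PBS pH 7.4, or in PBS with 10% w/w (2-hydroxypropyl)-β-cyclodextrin. Sampled at t0, 2, 4, 6 and 24 h and injected directly onto RP-HPLC. Percent remaining relative to t0 from peak area.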

Mus musculus [3] = experiment: Toxicity in Balb/c mouse model of hypereosinophilia assessed as induction of kidney lesions at 350 umol/kg, ip dosed daily 2 hrs before allergen challenge for […] and measured 24 hrs after last dose by Gomori's trichrome staining based histological analysis; assay type: organism-based; details: in vivo
Mus musculus [4] = experiment: Toxicity in Balb/c mouse model of hypereosinophilia assessed as reduction in body weight at 350 umol/kg, ip dosed daily 2 hrs before allergen challenge for 3 days and measured 24 hrs after last dose; assay type: organism-based; set-up: scale not given: the % may be the effect or the level left; details: in vivo
How it was run: (§1)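 Same OVA model with i.p. dosing 2 h before each of the three challenges: neutraligands 350 μmol/kg in PBS/CMC 1%, AMD3100 12.6 μmol/kg, dexamethasone 2.5 μmol/kg. Body and spleen weight loss recorded 24 h after three daily administrations; n=6/group.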

[5] = molecular target: T2, Stromal cell-derived factor 1 (Homo sapiens, UniProt P48061); experiment: Binding affinity to CXCL12 (unknown origin) assessed as changes in tryptophan fluorescence intensity
T2 sequence (P48061 whole entry): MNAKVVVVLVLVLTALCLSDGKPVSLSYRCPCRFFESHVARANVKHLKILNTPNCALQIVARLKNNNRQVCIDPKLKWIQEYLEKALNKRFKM
How it was run: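 Intrinsic Trp fluorescence of CXCL12 (2 μM in Hepes buffer), excitation 285 nm, emission 340 nm, titrated with increasing compound. Kd obtained by fitting a 1:1 binding quadratic model with chemokine fixed at 2 μM. Mean ± SD of three independent experiments.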

Mus musculus [6] = experiment: Toxicity in Balb/c mouse model of hypereosinophilia assessed as induction of liver lesions at 350 umol/kg, ip dosed daily 2 hrs before allergen challenge for […] and measured 24 hrs after last dose by Gomori's trichrome staining based histological analysis; assay type: organism-based; details: in vivo
Mus musculus [7] = experiment: Toxicity in Balb/c mouse model of hypereosinophilia assessed as induction of heart lesions at 350 umol/kg, ip dosed daily 2 hrs before allergen challenge for […] and measured 24 hrs after last dose by Gomori's trichrome staining based histological analysis; assay type: organism-based; details: in vivo
[8] = Stability in presence of GSH assessed as Michael acceptor reactivity by measuring GSH adduct formation after 2 hrs at 37 degC by LC-MS/MS method; assay type: physicochemical
How it was run: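 Compound 200 μM with 500 μM reduced GSH in methanol/50 mM carbonate buffer pH 8. Aliquots taken at 1 min and 2 h, diluted 1/40, and analysed by LC-MS/MS for GSH-conjugate formation.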

Mus musculus [9] = experiment: Toxicity in Balb/c mouse model of hypereosinophilia assessed as reduction in body weight at 350 umol/kg, ip dosed daily 2 hrs before allergen challenge for 10 days and measured 24 hrs after last dose; assay type: organism-based; details: in vivo
How it was run: (§2)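 Mice given 10 daily administrations at 350 μmol/kg. Monitored for weight loss and for signs of toxicity, including prostration and bristly hair.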

Mus musculus [10] = experiment: Toxicity in Balb/c mouse model of hypereosinophilia assessed as reduction in body weight at 12.6 umol/kg, ip dosed daily 2 hrs before allergen challenge for 3 days and measured 24 hrs after last dose; assay type: organism-based; details: in vivo
How it was run: as §1

Mus musculus [11] = experiment: Toxicity in Balb/c mouse model of hypereosinophilia assessed as induction of spleen lesions at 350 umol/kg, ip dosed daily 2 hrs before allergen challenge for […] and measured 24 hrs after last dose by Gomori's trichrome staining based histological analysis; assay type: organism-based; details: in vivo
Mus musculus [12] = experiment: Toxicity in Balb/c mouse model of hypereosinophilia assessed as toxic signs at 350 umol/kg, ip dosed daily 2 hrs before allergen challenge for 10 days and measured 24 hrs after last dose; assay type: organism-based; details: in vivo
How it was run: as §2

[13] = molecular target: T2, Stromal cell-derived factor 1; experiment: Binding affinity to Texas Red-labelled CXCL12 (unknown origin) assessed as inhibition of CXCL12-Texas Red binding to EGFP-labeled human CXCR4 expressed in HEK293 cell membranes pre-incubated for 1 hr by FRET-based binding assay
How it was run: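 HEK-293 cells stably expressing human EGFP-CXCR4, 10⁶ cells/ml in HEPES buffer pH 7.4 with 0.1% BSA, 21 °C. CXCL12-Texas Red (100 nM) was preincubated 1 h at room temperature with compound or DMSO, then added at t=150 s. FRET read as loss of EGFP emission at 510 nm (excitation 470 nm) up to equilibrium. Ki from dose-response curves.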

Mus musculus [14] = experiment: Toxicity in Balb/c mouse model of hypereosinophilia assessed as reduction in spleen weight at 350 umol/kg, ip dosed daily 2 hrs before allergen challenge for 3 days and measured 24 hrs after last dose; assay type: organism-based; set-up: scale not given: the % may be the effect or the level left; details: in vivo
How it was run: as §1

[15] = Thermodynamic solubility in pH 7.4 PBS buffer incubated for 24 hrs at 22 degC by HPLC method; assay type: physicochemical; details: read-out: Therm_solubility
How it was run: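 Powder dissolved to saturation in pH 7.4 PBS (100 mM sodium phosphate, 150 mM NaCl), or in PBS with 10% Cdx, and shaken 24 h. After centrifugation, supernatant quantified by HPLC against a per-compound calibration line prepared from the DMSO stock.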

Mus musculus [16] = experiment: Toxicity in Balb/c mouse model of hypereosinophilia assessed as induction of bristly hair at 350 umol/kg, ip dosed daily 2 hrs before allergen challenge for 10 days and measured 24 hrs after last dose; assay type: organism-based; details: in vivo
How it was run: as §2

[17] = molecular target: T3, C-C motif chemokine 17 (Homo sapiens) (UniProt Q92583); experiment: Binding affinity to CCL17 (unknown origin) assessed as inhibition of CCL17-induced increase in intracellular calcium level in EGFP-tagged CCR4 expressing HEK cells at 10 uM
T3 sequence (whole entry): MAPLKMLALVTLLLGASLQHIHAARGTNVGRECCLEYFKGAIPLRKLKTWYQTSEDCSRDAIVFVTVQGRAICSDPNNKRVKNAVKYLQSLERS

Mus musculus [18] = experiment: Toxicity in Balb/c mouse model of hypereosinophilia assessed as prostration at 350 umol/kg, ip dosed daily 2 hrs before allergen challenge for 10 days and measured 24 hrs after last dose; assay type: organism-based; details: in vivo
How it was run: as §2

Mus musculus [19] = experiment: Inhibition of macrophages infiltration in Balb/c mouse model of 8 day model of allergic eosinophilic airway inflammation at 300 nmol/kg dosed intranasally 2 hrs before ovalbumin challenge by hemocytometry; assay type: functional, organism-based
[20] = molecular target: T4, C-C motif chemokine 5 (Homo sapiens) (UniProt P13501); experiment: Binding affinity to CCL5 (unknown origin) assessed as inhibition of CCL5-induced increase in intracellular calcium level in EGFP-tagged CCR5 expressing HEK cells at 10 uM
T4 sequence (whole entry): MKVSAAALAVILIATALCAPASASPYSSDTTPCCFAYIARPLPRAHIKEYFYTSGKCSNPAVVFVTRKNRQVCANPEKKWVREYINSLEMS

SMILES: COc1cc(-c2cc(-c3ccc(Cl)cc3)nc(=O)[nH]2)ccc1O
- inhibition [1]: inactive
- remaining at 24 h, 10 µM [2]: 100%
- Activity (Mus musculus [3]): Non-Toxic
- Activity (Mus musculus [4]): 0%
- Kd [5]: 780 nM
- Activity (Mus musculus [6]): Non-Toxic
- Activity (Mus musculus [7]): Non-Toxic
- Stability [8]: Stable
- Activity (Mus musculus [9]): Non-Toxic
- Activity (Mus musculus [10]): Non-Toxic
- Activity (Mus musculus [11]): Non-Toxic
- Activity (Mus musculus [12]): Non-Toxic
- Ki [13]: 267 nM
- Activity (Mus musculus [14]): 0%
- solubility thermodynamic at 24 h [15]: 36.4 µM (≈ 12 µg/mL)
- Activity (Mus musculus [16]): Non-Toxic
- inhibition [17]: inactive
- Activity (Mus musculus [18]): Non-Toxic
- inhibition (Mus musculus [19]): inactive
- inhibition [20]: inactive
